The source of these data is publication PMC6931396 (Journal of medicinal chemistry, 2019).

For series [1], the system named is TOPFlash luciferase reporter (three wild-type Tcf4 binding sites) in β-catenin activated HEK293 cells. As to the kind of experiment: TOPFlash luciferase reporter assay. In kind it is cell-based. The settings on record: 24 h. An outline of the steps:
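HEK293 cells were co-transfected with FuGENE 6, using 45 ng TOPFlash or FOPFlash reporter plus 135 ng pcDNA3.1-β-catenin. Cells were grown 24 h in DMEM with 10% FBS at 37 °C, then treated with test compound at various concentrations. After 24 h, luciferase activity was read by a dual-luciferase system, normalized, and compared with DMSO-treated cells. Triplicate; unpaired two-tailed t-test.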

For series [2], the target named is T1, β-catenin/Tcf PPI (human β-catenin residues 138–781 / fluorescein-labeled human Tcf4 residues 7–51) (Homo sapiens, UniProt P35222).
T1 sequence (P35222 138-781): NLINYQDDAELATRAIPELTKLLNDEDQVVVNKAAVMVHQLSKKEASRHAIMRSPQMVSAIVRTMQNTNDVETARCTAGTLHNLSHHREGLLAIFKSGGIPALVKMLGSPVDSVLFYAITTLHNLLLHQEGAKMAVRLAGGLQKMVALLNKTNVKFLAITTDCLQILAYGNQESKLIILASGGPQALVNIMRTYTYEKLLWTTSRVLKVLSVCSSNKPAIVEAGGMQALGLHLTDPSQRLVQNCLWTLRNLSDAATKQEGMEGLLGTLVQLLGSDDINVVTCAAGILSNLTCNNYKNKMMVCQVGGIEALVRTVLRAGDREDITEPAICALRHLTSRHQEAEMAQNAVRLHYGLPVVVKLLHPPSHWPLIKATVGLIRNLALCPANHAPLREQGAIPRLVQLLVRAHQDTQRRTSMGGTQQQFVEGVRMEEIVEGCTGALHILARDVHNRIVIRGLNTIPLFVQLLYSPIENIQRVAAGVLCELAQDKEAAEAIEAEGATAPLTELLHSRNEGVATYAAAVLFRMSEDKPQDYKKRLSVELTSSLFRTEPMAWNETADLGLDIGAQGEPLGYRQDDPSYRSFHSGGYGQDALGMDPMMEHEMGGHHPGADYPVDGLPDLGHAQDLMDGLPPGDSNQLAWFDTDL
It is filed as binding.

The next series deals with SW480 cells. As to the kind of experiment: HPLC–MS based cell bioavailability assay. It is filed as in vitro ADME. Conditions: for cell-bound concentration: 37 °C, 3 h incubation in 5 mL DMEM with 10% FBS, input concentration 25 μM.
The subject of series [3] is β-catenin/Tcf PPI in HCT116 cells. As to the kind of experiment: Co-IP in HCT116 cells, β-catenin/Tcf. The settings on record: HCT116 cells treated 24 h. In kind it is cell-based.
The subject of series [4] is TNBC MDA-MB-231 cells. Description: Matrigel invasion assay. In kind it is cell-based, human. The settings on record: 10 μM, 24 h.
The test system of series [5] is β-catenin/E-cadherin PPI in HCT116 cells. As to the kind of experiment: Co-IP in HCT116 cells, β-catenin/E-cadherin. It is filed as cell-based. Conditions: concentrations sufficient to disrupt β-catenin/Tcf PPI.
For series [6], the system named is β-catenin/APC PPI in HCT116 cells. Description: Co-IP in HCT116 cells, β-catenin/APC. The settings on record: concentrations sufficient to disrupt β-catenin/Tcf PPI. In kind it is cell-based.
For series [7], the system named is TNBC MDA-MB-231 cells. Description: Scratch wound healing assay. In kind it is cell-based, human. The settings on record: 10 μM, 10% serum, mitomycin 10 μg/mL, 14 h. An outline of the steps: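 Wounds were scraped with a sterile 200 µL pipette tip into ~70–80% confluent MDA-MB-231 monolayers. Cells were kept in DMEM with 10% FBS plus 10 µg/mL mitomycin to block proliferation, with test compound or vehicle (0.2% DMSO). Wounds were imaged immediately and at 14 h. […] Mean ± SD, n=3.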

The conditions of series [8]: unless converted into the ester form; previous study; cited from earlier work.

In the case of `CCOC(=O)CC[C@H](NC(=O)[C@H](CC(=O)OCC)NC(=O)[C@H](Cc1ccc2ccccc2c1)NC(=O)c1cc2cc(OC)ccc2[nH]1)C(=O)OC` [(Et)-15], in series [1] (concentration of up to 200 μM), the TOPFlash luciferase activity entry was “did not inhibit”. `COC(=O)[C@H](CCC(=O)O)NC(=O)[C@H](CC(=O)O)NC(=O)[C@H](Cc1ccc2ccccc2c1)NC(=O)Cc1c[nH]c2cc(Cl)ccc12` [Compound 3]: the “inhibitory potency for β-catenin/Tcf PPI in words” value in series [2] is “great loss of potency”.

On to `COC(=O)[C@H](CCC(=O)O)NC(=O)[C@H](CC(=O)O)NC(=O)[C@H](Cc1ccc2ccccc2c1)NC(=O)Cc1c[nH]c2ccc(Cl)cc12` [Compound 2], for which, in series [2], the “inhibitory potency for β-catenin/Tcf PPI in words” value was “great loss of potency”. On to `NC(=O)CC[C@H](NC(=O)[C@H](Cc1nn[nH]n1)NC(=O)[C@H](Cc1ccc2ccccc2c1)NC(=O)c1cc2cc(Cl)ccc2[nH]1)C(=O)Nc1ccc(OC(F)(F)F)cc1` [Compound 55, (S)-2-((S)-2-((S)-2-(5-Chloro-1H-indole-2-carboxamido)-3-(naphthalen-2-yl)propanamido)-3-(2H-tetrazol-5-yl)propanamido)-N^1-(4-(trifluoromethoxy)phenyl)pentanediamide], for which, in [1] (different concentrations), the TOPFlash luciferase activity entry is reported as “suppressed the TOPFlash luciferase activities in dose-dependent manners”.

Regarding `COC(=O)[C@H](CCC(=O)O)NC(=O)[C@H](CC(=O)O)NC(=O)[C@H](Cc1ccc2ccccc2c1)NC(=O)c1cc2c(Cl)cc(Cl)cc2[nH]1` [Compound 19], the “potency improvement over 9” value in series [2] is ~ 3 fold. As to `O=C(O)CC[C@H](NC(=O)[C@H](CC(=O)O)NC(=O)[C@H](Cc1ccc2ccccc2c1)NC(=O)c1cc2cc(Cl)ccc2[nH]1)C(=O)Nc1ccccc1` [Compound 21, (S)-4-((S)-3-Carboxy-2-((S)-2-(5-chloro-1H-indole-2-carboxamido)-3-(naphthalen-2-yl)propanamido)propanamido)-5-oxo-5-(phenylamino)pentanoic Acid], in series [2], the “potency improvement over 9” value was determined as 3.4 fold. The compound `O=C(O)CC[C@H](NC(=O)[C@H](Cc1nn[nH]n1)NC(=O)[C@H](Cc1ccc2ccccc2c1)NC(=O)c1cc2cc(Cl)ccc2[nH]1)C(=O)Nc1ccc(OC(F)(F)F)cc1` [Compound 53, (S)-4-((S)-2-((S)-2-(5-Chloro-1H-indole-2-carboxamido)-3-(naphthalen-2-yl)propanamido)-3-(2H-tetrazol-5-yl)propanamido)-5-oxo-5-((4-(trifluoromethoxy)phenyl)amino)pentanoic Acid] showed a cell-bound concentration in the series on SW480 cells of 0.17 nmol/million SW480 cells. Consider `CCOC(=O)CC[C@H](NC(=O)[C@H](Cc1nn[nH]n1)NC(=O)[C@H](Cc1ccc2ccccc2c1)NC(=O)c1cc2cc(Cl)ccc2[nH]1)C(=O)Nc1ccc(OC(F)(F)F)cc1` [Compound 56, Ethyl (S)-4-((S)-2-((S)-2-(5-Chloro-1H-indole-2-carboxamido)-3-(naphthalen-2-yl)propanamido)-3-(2H-tetrazol-5-yl)-propanamido)-5-oxo-5-((4-(trifluoromethoxy)phenyl)amino)-pentanoate], for which, in series [3], the “inhibition of β-catenin/Tcf PPI (co-IP)” value is listed as “dose-dependently inhibited”. In addition, the “inhibition of TNBC cell invasion” value with TNBC MDA-MB-231 cells [4] was “effectively inhibit”. Moreover, the TOPFlash luciferase activity result in [1] (different concentrations) is “suppressed the TOPFlash luciferase activities in dose-dependent manners”. Further, in [5], the “effect on β-catenin/E-cadherin PPI (co-IP)” value was “had no effect”. In addition, the “effect on β-catenin/APC PPI (co-IP)” value in series [6] was “had no effect”. Further, the “inhibition of TNBC cell migration” value in the series on TNBC MDA-MB-231 cells [7] is “effectively inhibit”. In addition, in the series on SW480 cells, the cell-bound concentration is 1.4 nmol/million SW480 cells. Further, in the series on SW480 cells (24 h incubation with SW480 cells in 5 mL DMEM with 10% FBS), the “transformation into 53” value was “did not transform into 53”.

As to `COC(=O)[C@H](CCC(=O)O)NC(=O)[C@H](CC(=O)O)NC(=O)[C@H](Cc1ccc2ccccc2c1)NC(=O)Cc1cc2cc(Cl)ccc2[nH]1` [Compound 1], in [8], the “activity in cell-based assays” value is “almost inactive”.
